Data on five compounds can be found in ChEMBL document CHEMBL1154421, “In vitro suppression of K65R reverse transcriptase-mediated tenofovir- and adefovir-5'-diphosphate resistance conferred by the boranophosphonate derivatives” (Antimicrob Agents Chemother, 2007).

Test [1] deals with Human immunodeficiency virus type 1 reverse transcriptase (Human immunodeficiency virus 1) (UniProt Q72547). Kind of test: Binding affinity to HIV1 wild type reverse transcriptase p66/p51 assessed as ratio of catalytic rate constant to Kd for dATP to drug by gel electrophoresis. The method in brief: (§1)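 Pre-steady-state single-nucleotide incorporation, rapid quench over 10 ms to 30 s. Primer is a 5'-32P-labelled 21-mer annealed to a 31-mer DNA template. Products resolved on 14% acrylamide/8 M urea gels and phosphorimaged. kpol and Kd fitted to a hyperbola.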

Test [2] has as its target T1, Human immunodeficiency virus type 1 reverse transcriptase (Human immunodeficiency virus 1, UniProt Q72547). Kind of test: Inhibition of HIV1 wild type reverse transcriptase p66/p51 expressed in Escherichia coli using calf thymus DNA substrate. In outline: (§2)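 Recombinant p66/p51 RT, coexpressed with HIV-1 protease in E. coli, affinity-purified and active-site titrated. Reactions used 10 nM RT, 250 µg/ml activated calf thymus DNA and 5 µM each dNTP with [3H]dATP (100 µCi/mmol), run for 15 min across increasing inhibitor. Samples spotted in duplicate on DE81 discs, washed in 0.3 M ammonium formate pH 8.0 and ethanol, then scintillation counted. IC50 averaged from at least three independent experiments.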

Test [3] addresses T2, Human immunodeficiency virus type 1 reverse transcriptase (Human immunodeficiency virus 1, UniProt Q72547, K65R). Kind of test: Inhibition of HIV1 reverse transcriptase p66/p51 K65R mutant expressed in Escherichia coli using calf thymus DNA substrate. The method in brief: as §2
For test [4], the system named is Human immunodeficiency virus 1. Kind of test: Ratio of IC50 for HIV1 reverse transcriptase p66/p51 K65R mutant to IC50 for HIV1 wild type reverse transcriptase. The method in brief: as §2
Test [5] addresses T1, Human immunodeficiency virus type 1 reverse transcriptase. Kind of test: Binding affinity to HIV1 wild type reverse transcriptase p66/p51 expressed in Escherichia coli assessed as incorporation of drug to DNA by gel electrophoresis. In outline: as §1
Test [6] has as its target T2, Human immunodeficiency virus type 1 reverse transcriptase. In words: Binding affinity to HIV1 recombinant reverse transcriptase p66/p51 K65R mutant expressed in Escherichia coli assessed as incorporation of drug to DNA by gel electrophoresis. In outline:
as §1

For test [7], the target named is Human immunodeficiency virus type 1 reverse transcriptase (Human immunodeficiency virus 1) (UniProt Q72547). In words: Binding affinity to wild type reverse transcriptase assessed as ratio of catalytic rate constant to Kd for incorporation of drug to DNA by gel electrophoresis. In outline: as §1
Test [8] deals with Human immunodeficiency virus type 1 reverse transcriptase (Human immunodeficiency virus 1), Q72547 [K65R]. Kind of test: Binding affinity to HIV1 recombinant reverse transcriptase p66/p51 K65R mutant expressed in Escherichia coli assessed as ratio of catalytic rate constant to Kd for incorporation of drug to DNA by gel electrophoresis. In outline:
as §1

In test [9] the target is Human immunodeficiency virus type 1 reverse transcriptase (Human immunodeficiency virus 1) (UniProt Q72547). In words: Inhibition of HIV1 wild type reverse transcriptase p66/p51 DNA polymerase activity assessed as formation of terminated DNA products. Also on record: concentration or dose not given beside the values. Conditions: concentration not given here.
In test [10] the test system is Human immunodeficiency virus 1. Kind of test: Inhibition of HIV1 […] reverse transcriptase p66/p51 R72A mutant DNA polymerase activity assessed as formation of terminated DNA products. Conditions: concentration not given here. In outline: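 Polymerization rate gel assay with WT or R72A RT (50 nM) and 25 nM 5'-labelled oligo(dA)21 annealed to poly(rU)31, in RT buffer at 37°C. Extension followed over the first seconds with dATP or analogues. Products separated by denaturing gel electrophoresis and autoradiographed.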

The subject of test [11] is Human immunodeficiency virus type 1 reverse transcriptase (Human immunodeficiency virus 1), Q72547 [K65R]. In words: Binding affinity to HIV1 recombinant reverse transcriptase p66/p51 K65R mutant assessed as ratio of catalytic rate constant to Kd for dATP to drug by gel electrophoresis. In outline: as §1

For `C[C@H](Cn1cnc2c(N)ncnc21)OCP(=O)(O)OP(=O)(O)OP(=O)(O)O`, the Ratio in test [1] was 21.9; in [7], 0.3; in test [8], 0.02; in test [11], 97.8. For the same compound, the 50% inhibitory concentration (IC50) in test [2] stood at 22 µM; in test [3] it was 170 µM. In addition, the Ratio IC50 in test [4] came out at 8. For the same compound, the Kd in test [5] was 23 µM; in test [6], 18 µM. Moreover, the results for the inhibition in test [9] and in test [10] were 74% and 0.2%, respectively.
For the compound `Nc1ncnc2c1ncn2[C@H]1C[C@H](O)[C@@H](COP(=O)(O)OP(=O)(O)OP(=O)(O)O)O1`, the Kd in [5] stood at 7.5 µM; in test [6], 6.9 µM. For the same compound, the Ratio in test [7] was determined as 6.7; in test [8] it was 1.7. Also, in [9], the inhibition came out at 75%.
As for `BP(=O)(COCCn1cnc2c(N)ncnc21)OP(=O)(O)OP(=O)(O)O` (centres undefined), the Ratio in test [1] was determined as 21.7; in test [7] it was 0.3; in [8], 0.2; in test [11] it was 8.8. The IC50 in test [2] is 17 µM; in test [3], 12 µM. Moreover, the Ratio IC50 in [4] was 0.7. The dissociation constant (Kd) was determined as 6.5 µM in test [5] and 7.1 µM in test [6]. Further, the inhibition in test [9] was 69%; in test [10], 53%.
Consider `Nc1ncnc2c1ncn2CCOCP(=O)(O)OP(=O)(O)OP(=O)(O)O` [ADEFOVIR DIPHOSPHATE], for which the Ratio came out at 7.7 in test [1], 0.9 in [7], 0.1 in test [8] and 17.9 in [11]. In addition, the IC50 turned out to be 8.3 µM in [2] and 52 µM in test [3]. For the same compound, the Ratio IC50 in test [4] turned out to be 6. Besides, the Kd in [5] is 7.9 µM; in test [6] it was 7.7 µM. Moreover, the inhibition was found to be 72% in test [9] and 1.6% in test [10].
For `BP(=O)(CO[C@H](C)Cn1cnc2c(N)ncnc21)OP(=O)(O)OP(=O)(O)O` (some centres undefined), the Ratio in test [1] came to 9.6; in test [7] it was 0.7; in [8] it was 0.17; in test [11], 10. Moreover, the IC50 was 14.5 µM in [2] and 18 µM in test [3]. In test [4], the Ratio IC50 was found to be 1.2. In addition, the results for the equilibrium dissociation constant (Kd) in [5] and in test [6] were 33 µM and 35 µM, respectively. Moreover, the inhibition in test [9] came out at 74%; in test [10], 45%.

What is called IC50 is the point on the concentration scale where inhibition reaches its midpoint. Usually Kd stands for the concentration at which binding is half-saturated. For orientation: inhibition means the change of the read-out against control, counted positive when it falls.
